Assay results published in ChEMBL document CHEMBL2407025, “Antiplasmodial and cytotoxic flavans and diarylpropanes from the stems of Combretum griffithii” (J Nat Prod, 2013).
The source made the active and inactive calls. The calls are words filed in the database; no cut-off is given here.

How the values were obtained:
[1] = tested on: Mycobacterium tuberculosis; assay: Antimycobacterial activity against Mycobacterium tuberculosis H37Ra at 50 ug/ml by MABA; format: functional, organism-based
Procedure, shortened: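 M. tuberculosis H37Ra was tested in vitro by microplate Alamar Blue assay (MABA). 50 μg/mL was the highest test concentration. Isoniazid was run as the reference standard.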

[2] = tested on: KB; assay: Cytotoxicity against human KB cells by colorimetric method; format: functional, cell-based
Procedure, shortened: (§1)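 Human epidermoid carcinoma KB, breast cancer MCF7 and small cell lung cancer NCI-H187 lines assayed by the Skehan colorimetric method. Test samples at a maximum final concentration of 50 μg/mL. Doxorubicin served as reference. Values are reported as IC50.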

[3] = tested on: NCI-H187; assay: Cytotoxicity against human NCI-H187 cells by colorimetric method; format: functional, cell-based; procedure, shortened: as §1
[4] = tested on: MCF7; assay: Cytotoxicity against human MCF7 cells by colorimetric method; format: functional, cell-based; procedure, shortened: as §1
[5] = tested on: Plasmodium falciparum; assay: Antimalarial activity against Plasmodium falciparum K1 assessed as reduction in parasite growth measuring [3H]-hypoxanthine uptake by microculture radioisotope technique; format: functional, organism-based
Procedure, shortened: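 P. falciparum K1 (multidrug-resistant) cultured in vitro by Trager–Jensen method. Growth inhibition read as [3H]-hypoxanthine uptake in a microculture radioisotope assay (Desjardins method). Samples tested up to a maximum final concentration of 10 μg/mL. IC50 taken as the concentration giving 50% reduction in parasite growth. Dihydroartemisinin served as reference.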

[6] = tested on: Plasmodium falciparum; assay: Antimalarial activity against Plasmodium falciparum K1 assessed as reduction in parasite growth measuring [3H]-hypoxanthine uptake at 10 ug/ml by microculture radioisotope technique; format: functional, organism-based
[7] = Homo sapiens, MCF7, read-out: IC50

Question: With `COc1cc(CCCc2cc(OC)c(O)c(OC)c2)ccc1O` as the molecule, how does the Activity [1] read?
Answer: inactive

Question: What about the IC50 [2] of the same molecule?
Answer: 46 µM

Question: What about the IC50 [3] of the same molecule?
Answer: 42.1 µM

Question: And the IC50 [4, 7]?
Answer: 72 µM

Question: And the IC50 [5]?
Answer: 14.5 µM

Question: Which results are given for `COc1cc([C@@H]2CCc3cc(OC)c(OC)cc3O2)ccc1O` [(2S)-4'-HYDROXY-6,7,3'-TRIMETHOXYFLAVAN]?
Answer: Activity [1]: inactive; IC50 [2]: 106 µM; IC50 [3]: 125 µM; IC50 ([4]; mcf7): Not Active; Activity [6]: inactive

Question: Which results are given for `COc1cc2c(cc1OC)O[C@H](c1ccc(O)c(O)c1)CC2` [(2S)-3',4'-DIHYDROXY-6,7-DIMETHOXYFLAVAN]?
Answer: Activity [1]: inactive; IC50 [2]: 43.1 µM; IC50 [3]: 51.4 µM; IC50 [4, 7]: 75 µM; IC50 [5]: 15.7 µM

Question: Which Activity [1] does the source give for `COc1cc(CCCc2cc(O)c(OC)cc2OC)ccc1O` here?
Answer: inactive

Question: What about the IC50 [2] of the same molecule?
Answer: 24.6 µM

Question: What about the IC50 [3] of the same molecule?
Answer: 34.6 µM

Question: What about the IC50 [4, 7] of the same molecule?
Answer: 23.1 µM

Question: What about the Activity [6] of the same molecule?
Answer: inactive

Question: How did the IC50 [5] turn out when `C[C@H]1[C@@H](O)O[C@@H]2O[C@@]3(C)CC[C@H]4[C@H](C)CC[C@@H]1[C@@]24OO3` [ARTENIMOL] was run?
Answer: 0.00142 µM

Question: What does the source list for `COc1cc(CCCc2c(OC)cc(O)cc2OC)ccc1O`?
Answer: Activity [1]: inactive; IC50 [2]: 49.3 µM; IC50 [3]: 96 µM; IC50 [4, 7]: 64.2 µM; Activity [6]: inactive

Question: What does the source list for `COc1cc([C@@H]2CCc3cc(O)c(OC)cc3O2)ccc1O`?
Answer: Activity [1]: inactive; IC50 [2]: 69 µM; IC50 [3]: 76.5 µM; IC50 [4, 7]: 90.1 µM; Activity [6]: inactive

Question: Which IC50 [2] does the source give for `COc1cccc2c1C(=O)c1c(O)c3c(c(O)c1C2=O)C[C@@](O)(C(=O)CO)C[C@@H]3O[C@H]1C[C@H](N)[C@H](O)[C@H](C)O1` [DOXORUBICIN] here?
Answer: 0.38 µM

Question: What about the IC50 [3] of the same molecule?
Answer: 0.12 µM

Question: `COc1cc(OC)c2c(c1)O[C@H](c1ccc(O)c(O)c1)CC2` [(2S)-3',4'-DIHYDROXY-5,7-DIMETHOXYFLAVAN] was tested. Which Activity [1] did it give?
Answer: inactive

Question: What about the IC50 [2] of the same molecule?
Answer: 31.8 µM

Question: And the IC50 [3]?
Answer: 10.4 µM

Question: What about the IC50 [4, 7] of the same molecule?
Answer: 49.1 µM

Question: And the IC50 [5]?
Answer: 9.66 µM

Question: With `COc1ccc2c(c1)O[C@H](c1ccc(O)c(OC)c1)CC2` [(2S)-4'-HYDROXY-7,3'-DIMETHOXYFLAVAN] as the molecule, how does the Activity [1] read?
Answer: inactive

Question: And the IC50 [2]?
Answer: 97.9 µM

Question: And the IC50 [3]?
Answer: 60.2 µM

Question: And the IC50 [4, 7]?
Answer: 88.4 µM

Question: What about the Activity [6] of the same molecule?
Answer: inactive

Question: What does the source list for `COc1cc2c(cc1O)CC[C@@H](c1ccc(O)c(O)c1)O2`?
Answer: Activity [1]: inactive; IC50 [2]: 24.6 µM; IC50 [3]: 72 µM; IC50 [4, 7]: 110 µM; IC50 [5]: 13 µM
